Measured values as given in ChEMBL document CHEMBL1156693, “Novel N-(phosphonomethyl) glycine derivatives: Design, characterization and biological activity” (Eur J Med Chem, 2008).

Assays:
Mus musculus [1] = assay: Clastogenic effect on C57BL mouse assessed as number of metaphase chromosomal breaks in bone marrow cells at 10 mg/kg, ip after 24 hrs; type: functional; details: route intraperitoneal
Procedure, shortened: (§1)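 Inbred male and female C57Bl mice, groups of 3 males + 3 females, dosed i.p. (0.9% NaCl vehicle/negative control); mitomycin C 3.5 mg/kg positive control. Colchicine 40 mg/kg i.p. 1 h before femoral bone marrow harvest; hypotonic 0.075 M KCl 20 min at 37 °C, methanol-acetic acid fixation, Giemsa stain; ≥50 metaphases per animal scored; group mean ± SE.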

Mus musculus [2] = assay: Clastogenic effect on C57BL mouse assessed as number of metaphase chromosomal breaks in bone marrow cells at 10 mg/kg, ip after 48 hrs; type: functional; details: route intraperitoneal; procedure, shortened: as §1
Mus musculus [3] = assay: Clastogenic effect on C57BL mouse assessed as number of metaphase chromosomal breaks in bone marrow cells at 100 mg/kg, ip after 24 hrs; type: functional; details: route intraperitoneal; procedure, shortened: as §1
Mus musculus [4] = assay: Clastogenic effect on C57BL mouse assessed as number of metaphase chromosomal breaks in bone marrow cells at 100 mg/kg, ip after 48 hrs; type: functional; details: route intraperitoneal; procedure, shortened: as §1
Mus musculus [5] = assay: Clastogenic effect on C57BL mouse assessed as number of metaphase chromosomal fragments in bone marrow cells at 10 mg/kg, ip after 24 hrs; type: functional; details: route intraperitoneal; procedure, shortened: as §1
Mus musculus [6] = assay: Clastogenic effect on C57BL mouse assessed as number of metaphase chromosomal fragments in bone marrow cells at 10 mg/kg, ip after 48 hrs; type: functional; details: route intraperitoneal; procedure, shortened: as §1
Mus musculus [7] = assay: Clastogenic effect on C57BL mouse assessed as number of metaphase chromosomal fragments in bone marrow cells at 100 mg/kg, ip after 24 hrs; type: functional; details: route intraperitoneal; procedure, shortened: as §1
Mus musculus [8] = assay: Clastogenic effect on C57BL mouse assessed as number of metaphase chromosomal fragments in bone marrow cells at 100 mg/kg, ip after 48 hrs; type: functional; details: route intraperitoneal; procedure, shortened: as §1
Mus musculus [9] = assay: Clastogenic effect on C57BL mouse assessed as number of metaphase chromosomal centromere/centromeric fusion in bone marrow cells at 10 mg/kg, ip after 24 hrs; type: functional; details: route intraperitoneal; procedure, shortened: as §1
Mus musculus [10] = assay: Clastogenic effect on C57BL mouse assessed as number of metaphase chromosomal centromere/centromeric fusion in bone marrow cells at 10 mg/kg, ip after 48 hrs; type: functional; details: route intraperitoneal; procedure, shortened: as §1
Mus musculus [11] = assay: Clastogenic effect on C57BL mouse assessed as number of metaphase chromosomal centromere/centromeric fusion in bone marrow cells at 100 mg/kg, ip after 24 hrs; type: functional; details: route intraperitoneal; procedure, shortened: as §1
Mus musculus [12] = assay: Clastogenic effect on C57BL mouse assessed as number of metaphase chromosomal centromere/centromeric fusion in bone marrow cells at 100 mg/kg, ip after 48 hrs; type: functional; details: route intraperitoneal; procedure, shortened: as §1
Mus musculus [13] = assay: Clastogenic effect on C57BL mouse assessed as number of metaphase chromosome telomere/telomeric fusion in bone marrow cells at 10 mg/kg, ip after 24 hrs; type: functional; details: route intraperitoneal; procedure, shortened: as §1
Mus musculus [14] = assay: Clastogenic effect on C57BL mouse assessed as number of metaphase chromosome telomere/telomeric fusion in bone marrow cells at 10 mg/kg, ip after 48 hrs; type: functional; details: route intraperitoneal; procedure, shortened: as §1
Mus musculus [15] = assay: Clastogenic effect on C57BL mouse assessed as number of metaphase chromosome telomere/telomeric fusion in bone marrow cells at 100 mg/kg, ip after 24 hrs; type: functional; details: route intraperitoneal; procedure, shortened: as §1
Mus musculus [16] = assay: Clastogenic effect on C57BL mouse assessed as number of metaphase chromosome telomere/telomeric fusion in bone marrow cells at 100 mg/kg, ip after 48 hrs; type: functional; details: route intraperitoneal; procedure, shortened: as §1
Mus musculus [17] = assay: Clastogenic effect on C57BL mouse assessed as bone marrow cells with abberation at 10 mg/kg, ip after 24 hrs; type: functional; details: route intraperitoneal; procedure, shortened: as §1
Mus musculus [18] = assay: Clastogenic effect on C57BL mouse assessed as bone marrow cells with abberation at 10 mg/kg, ip after 48 hrs; type: functional; details: route intraperitoneal; procedure, shortened: as §1
Mus musculus [19] = assay: Clastogenic effect on C57BL mouse assessed as bone marrow cells with abberation at 100 mg/kg, ip after 24 hrs; type: functional; details: route intraperitoneal; procedure, shortened: as §1
Mus musculus [20] = assay: Clastogenic effect on C57BL mouse assessed as bone marrow cells with abberation at 100 mg/kg, ip after 48 hrs; type: functional; details: route intraperitoneal; procedure, shortened: as §1
Mus musculus [21] = assay: Clastogenic effect on C57BL mouse assessed as mitotic index in bone marrow cells at 10 mg/kg, ip after 24 hrs; type: functional; details: route intraperitoneal
Procedure, shortened: (§2)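 C57Bl mice (3 males + 3 females per group) given compound i.p.; saline controls. Colchicine 40 mg/kg i.p. 1 h before bone marrow harvest from femur; hypotonic KCl, fixed, Giemsa-stained slides. Mitotic index = dividing cells counted among 1500 cells per animal; per-animal values averaged as group mean ± SE.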

Mus musculus [22] = assay: Clastogenic effect on C57BL mouse assessed as mitotic index in bone marrow cells at 10 mg/kg, ip after 48 hrs; type: functional; details: route intraperitoneal; procedure, shortened: as §2
Mus musculus [23] = assay: Clastogenic effect on C57BL mouse assessed as mitotic index in bone marrow cells at 100 mg/kg, ip after 24 hrs; type: functional; details: route intraperitoneal; procedure, shortened: as §2
Mus musculus [24] = assay: Clastogenic effect on C57BL mouse assessed as mitotic index in bone marrow cells at 100 mg/kg, ip after 48 hrs; type: functional; details: route intraperitoneal; procedure, shortened: as §2
HL-60 = assay: Cytotoxicity against human HL60 cells after 72 hrs by MTT assay; type: functional, cell-based; details: HL-60, 72 h
Procedure, shortened: (§3)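 Cells at 37 °C, 5% CO2; 293T in DMEM, others in RPMI 1640, both with 2 mM L-glutamine and 10% FCS. Seeded 10⁴ cells/well, 24 h preincubation, then compounds 0.195–200 µM (DMSO ≤1% final) for 72 h continuous. MTT added, 4 h, formazan dissolved in 5% formic acid-acidified DMSO, absorbance read; IC50 = concentration giving 50% survival decrease.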

LAMA-84 = assay: Cytotoxicity against human LAMA-84 cells after 72 hrs by MTT assay; type: functional, cell-based; details: LAMA-84, 72 h; procedure, shortened: as §3
K562 = assay: Cytotoxicity against human K562 cells after 72 hrs by MTT assay; type: functional, cell-based; details: K562, 72 h; procedure, shortened: as §3
DOHH-2 = assay: Cytotoxicity against human DOHH2 cells after 72 hrs by MTT assay; type: functional, cell-based; details: DOHH-2, 72 h; procedure, shortened: as §3
HD-MY-Z = assay: Cytotoxicity against human HD-MY-Z cells after 72 hrs by MTT assay; type: functional, cell-based; procedure, shortened: as §3
EJ = assay: Cytotoxicity against human EJ cells after 72 hrs by MTT assay; type: functional, cell-based; procedure, shortened: as §3
[25] = Cytotoxicity against human 293T after 72 hrs by MTT assay; type: cell-based; details: HEK-293T; procedure, shortened: as §3

| Compound | Activity (Mus musculus [1]) | Activity (Mus musculus [2]) | Activity (Mus musculus [3]) | Activity (Mus musculus [4]) | Activity (Mus musculus [5]) | Activity (Mus musculus [6]) | Activity (Mus musculus [7]) | Activity (Mus musculus [8]) | Activity (Mus musculus [9]) | Activity (Mus musculus [10]) | Activity (Mus musculus [11]) | Activity (Mus musculus [12]) | Activity (Mus musculus [13]) | Activity (Mus musculus [14]) | Activity (Mus musculus [15]) | Activity (Mus musculus [16]) | Activity (Mus musculus [17]) [%] | Activity (Mus musculus [18]) [%] | Activity (Mus musculus [19]) [%] | Activity (Mus musculus [20]) [%] | further results |
| --- | --- | --- | --- | --- | --- | --- | --- | --- | --- | --- | --- | --- | --- | --- | --- | --- | --- | --- | --- | --- | --- |
| COP(=O)(CNC1(C(=O)O)CCCC1)OC | 7 | 6 | 8 | 6 | 1 | 0 | 3 | 0 | 9 | 13 | 10 | 8 | 0 | 1 | 0 | 2 | 4.85 | 5.77 | 7 | 6.4 | Activity (Mus musculus [21]): 10.39%; Activity (Mus musculus [22]): 10.66%; Activity (Mus musculus [23]): 10.97%; Activity (Mus musculus [24]): 8.33%; IC50 (HL-60): 157 µM; IC50 (LAMA-84): 162 µM; IC50 (K562): > 200 µM; IC50 (DOHH-2): 145 µM; IC50 (HD-MY-Z): > 200 µM; IC50 (EJ): > 200 µM; IC50 [25]: > 200 µM |
| COP(=O)(CNC1(C(=O)O)CCCCC1)OC | 4 | 6 | 7 | 14 | 0 | 1 | 1 | 0 | 11 | 9 | 20 | 12 | 0 | 0 | 0 | 0 | 5.33 | 5.33 | 8.34 | 7.42 | Activity (Mus musculus [21]): 7.27%; Activity (Mus musculus [22]): 6.71%; Activity (Mus musculus [23]): 7.15%; Activity (Mus musculus [24]): 9.23%; IC50 (HL-60): 136 µM; IC50 (LAMA-84): 98.6 µM; IC50 (K562): 128 µM; IC50 (DOHH-2): 84.2 µM; IC50 (HD-MY-Z): 164 µM; IC50 (EJ): 116 µM; IC50 [25]: > 200 µM |
| COP(=O)(CNC1(C(=O)O)CCCCCC1)OC | 3 | 0 | 7 | 4 | 0 | 0 | 0 | 0 | 7 | 3 | 3 | 3 | 0 | 0 | 0 | 0 | 2.85 | 1 | 3.33 | 2.72 | Activity (Mus musculus [21]): 14.37%; Activity (Mus musculus [22]): 9.58%; Activity (Mus musculus [23]): 13.24%; Activity (Mus musculus [24]): 12%; IC50 (HL-60): 85.9 µM; IC50 (LAMA-84): 91.2 µM; IC50 (K562): 101 µM; IC50 (DOHH-2): 88.1 µM; IC50 (HD-MY-Z): 169 µM; IC50 (EJ): 151 µM; IC50 [25]: > 200 µM |
